An excerpt weighted towards active compounds, which were near 3.7% of everything screened.
EP2 modulator – EP2 receptor (human) modulation | EP2-expressing cells, cAMP HTRF FRET, PGE2 co-stimulation | induction, % at 25 µM | actives 0.83% (n = 260,000) | AID 940;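 active means compounds whose cAMP rise, as percent of the full-agonist control response, exceeds 60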;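 further: rat C6 glioma line stably carrying human EP2 under a CMV promoter; the protocol text gives 20 µM as final concentration; 100% = response of wells given 1 µM PGE2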
Target sequence (P43116 whole entry, looked up): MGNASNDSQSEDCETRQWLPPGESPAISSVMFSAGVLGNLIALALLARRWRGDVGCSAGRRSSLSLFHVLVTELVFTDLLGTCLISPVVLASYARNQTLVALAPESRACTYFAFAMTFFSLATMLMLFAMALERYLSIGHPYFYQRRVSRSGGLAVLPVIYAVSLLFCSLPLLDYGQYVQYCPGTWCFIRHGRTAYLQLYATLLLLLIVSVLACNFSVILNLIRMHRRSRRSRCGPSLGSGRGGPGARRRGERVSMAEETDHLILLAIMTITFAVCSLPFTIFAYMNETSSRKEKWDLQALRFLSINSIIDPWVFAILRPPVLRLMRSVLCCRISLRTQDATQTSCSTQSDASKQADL
EP2 antag – EP2 receptor (human) inhibition; C6 glioma cells expressing human EP2, cAMP TR-FRET; cells stimulated with saturating PGE2; actives 0.52% (n = 260,000); inhibition, % at 25 µM; AID 1422;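 active means percent inhibition above 40 after rounding to a whole number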;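 further: rat C6 glioma host cells with rolipram phosphodiesterase inhibitor present; the protocol text gives 20 µM as final concentration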
GPR7 antag – antagonists of human GPR7 (neuropeptides B/W receptor 1). GPR7-expressing cells, fluorescence antagonist assay. inhibition, % at 4.4 µM. actives 1.1% (n = 290,000). AID 1861; in the data active means inhibition above about 16%, passing the limit was not always enough;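 further: cells stimulated with the agonist NPW; 0% = agonist with vehicle and 100% = vehicle without agonist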
Target sequence (P48145 whole entry, looked up): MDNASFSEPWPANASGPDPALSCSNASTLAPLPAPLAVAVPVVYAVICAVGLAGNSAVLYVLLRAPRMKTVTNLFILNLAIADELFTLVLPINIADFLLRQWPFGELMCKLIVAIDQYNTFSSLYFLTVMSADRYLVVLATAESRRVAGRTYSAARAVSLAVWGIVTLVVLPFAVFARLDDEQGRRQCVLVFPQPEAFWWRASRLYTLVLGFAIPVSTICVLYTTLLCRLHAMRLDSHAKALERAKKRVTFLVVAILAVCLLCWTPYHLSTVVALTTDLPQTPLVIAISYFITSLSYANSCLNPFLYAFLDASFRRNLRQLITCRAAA
OX1R antag-1 – antagonists of human orexin 1 receptor. O43613. CHO/OX1R cells, Fluo-8 calcium fluorescence, orexin A. inhibition, % at 5 µM. actives 0.43% (n = 330,000);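 active means inhibition above its plate's threshold, mean inhibition of all tested compounds on the plate plus 3 SD, cut at about 37% in these data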;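 further: 0% = orexin A challenge wells and 100% = SB-334867-A antagonist wells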
CHO parental Ca – counter-screen for OX1R antagonists: effect in parental CHO cells | AID 463079 | actives 0.63% (n = 330,000) | parental CHO-K1, ATP-induced calcium, Fluo-8 fluorescence | inhibition, % at 5.6 µM;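 active means inhibition above that plate's mean sample inhibition plus 3 SD, cut at about 26% in these data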;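 further: 0% = ATP-challenged DMSO wells and 100% = DMSO wells without ATP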
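Assay system: parental CHO cells; Read-out basis: percent inhibition of ATP-evoked calcium rise, normalized to controls; Benchmarks: ATP and no-ATP DMSO wells; Compound dosing: single nominal dose of 5.6 µM per compound; Signal: Fluo-8 calcium dye fluorescence; Also added: ATP as calcium-mobilizing challenge; Repeats: singlicate.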
OX1R antag-2 – antagonists of human orexin 1 receptor (OX1R); O43613; OX1R-expressing cells, FRET antagonist read-out; inhibition, % at 6.6 µM; actives 1.8% (n = 330,000); in the data active means inhibition mostly above about 38%, no sharp cut-off; inactive means mostly below about 40%;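 further: 0% = agonist challenge alone and 100% = reference antagonist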
An asterisk follows results filed as active; x = not tested or not shown.

SMILES	EP2 modulator	EP2 antag	GPR7 antag	OX1R antag-1	CHO parental Ca	OX1R antag-2
COc1ccc(C(NC(=O)c2c(F)c(F)c(F)c(F)c2F)c2ccccc2)cc1 (centres undefined)	-7.7	30.3	31.5*	-6.1	-23.1	15.1
CC(=O)Nc1ccc(S(=O)(=O)Nc2nc3nc(-c4ccccc4)cc(-c4ccccc4)n3n2)cc1	x	x	9.0	-54.0	-8.4	0.6
Nc1ccc2nc3c(=O)n(CCc4ccccc4)c(=O)[nH]c3nc2c1	-48.1	8.4	7.3	41.5*	35.5*	19.0
CCOc1ccc(NS(=O)(=O)c2cc(C(=O)N3CCC3)ccc2Cl)cc1	x	x	x	-31.0	-2.3	13.9
S=C1N(c2ccccc2)CN(C2CCCCC2)CN1c1ccccc1	13.6	9.6	2.3	-24.2	-2.9	4.7
O=[N+]([O-])c1ccc(Oc2ccc(S(=O)(=O)Nc3ccccc3)cc2)cc1	-56.9	3.9	58.0*	49.6*	19.7	26.4
O=C(Nc1cccc2ccccc12)/C(=C\c1cccc([N+](=O)[O-])c1)NC(=O)c1cccs1	12.1	10.4	-8.6	19.4	-8.2	56.5*
Cc1c(C(=O)OCC(=O)Nc2ccc(S(N)(=O)=O)cc2)oc2c1ccc1ccccc12	-17.6	2.4	17.5	4.5	40.9*	22.2
OCCN(CCO)c1ccc(C(c2ccccc2Cl)c2ccc(N(CCO)CCO)cc2Cl)c(Cl)c1	-14.3	12.5	8.3	39.2	46.5*	6.3
COc1cc2c3cc1Oc1cc(ccc1O)C[C@@H]1c4c(cc(OC)c(O)c4Oc4ccc(cc4)C[C@@H]3N(C)CC2)CC[N+]1(C)C	2.7	4.2	x	x	x	x
CCCC/C(O)=C1\C(=O)CC(C)(C)CC1=Nc1ccccc1OC	48.7	9.3	5.5	-34.0	-22.1	14.9
O=C(COc1ccccc1[N+](=O)[O-])Nc1cccc(C(=O)Nc2ccccc2C(=O)O)c1	x	x	-12.0	-21.1	-18.9	8.8
CS(=O)(=O)c1cc([N+](=O)[O-])c(Sc2nc3ccccc3[nH]2)c([N+](=O)[O-])c1	-44.3	4.6	-15.2	22.3	31.5*	39.0*
Cc1cc(NC(=O)COC(=O)c2cc([N+](=O)[O-])ccc2N2CCOCC2)ccc1Br	x	x	x	-17.8	6.5	36.9*
CCn1c(=O)c(C(=O)NCc2ccc(OC)cc2)c(O)c2ccccc21	61.7*	-1.1	-4.6	-22.8	-16.4	2.0
Cc1cccc(N=N/C(=C\O)C(=O)c2cccs2)c1	64.1*	6.9	-4.6	-19.6	-20.3	27.6
N#C/C(=C\c1cc2c(cc1Br)OCO2)c1ccc(C(=O)O)cc1	x	x	-7.9	-11.8	100.0*	15.7
O=C(Nc1ccc(N2CCOCC2)cc1)Nc1ccc2nc(-c3ccco3)c(-c3ccco3)nc2c1	-28.6	18.4	-16.6	-6.5	7.0	51.1*
CCC(C)NC(=O)C1CCN(Cc2ccc(OC)cc2)CC1 (centres undefined)	2.0	8.9	x	x	x	x
CCn1c(C)cc(C=C2C(=O)c3ccccc3C2=O)c1C	-36.5	8.6	-2.6	x	x	x
Cn1c(=O)oc2cc(S(=O)(=O)N3CCC(C(=O)NCCc4ccccc4)CC3)ccc21	-21.0	7.6	0.0	-6.4	41.4*	7.8
COc1ccc(-c2nc3ccccn3c2Cl)cc1	-46.0	12.2	3.3	-18.2	-12.9	42.6*
COc1cc2cccc(OC)c(=O)c2c(O)c1OC	-13.8	11.0	-1.7	-7.8	0.1	65.8*
COc1cccc(C(=O)OCCCNC(=O)c2cc3ccccc3oc2=O)c1	-65.7	11.6	x	x	x	x
COc1ccc(-c2csc(NC(=O)CSCc3c(C)noc3C)n2)cc1OC	x	x	-13.4	-38.2	-18.4	14.4
SMILES	EP2 modulator	EP2 antag	GPR7 antag	OX1R antag-1	CHO parental Ca	OX1R antag-2
CCOc1cc(/C=N/NC(=O)CCn2nnc3ccccc32)ccc1O	6.3	7.2	1.9	-12.4	1.6	45.6*
O=C(CCN1C(=O)/C(=C\C=C\c2ccccc2)SC1=S)Nc1ccc(C(=O)O)cc1	x	x	-5.2	-4.2	-14.8	12.8
O=C(CSc1nnc(COc2ccc(Cl)cc2)o1)N1c2ccccc2CCc2ccccc21	22.2	13.9	-13.2	-13.7	-20.1	35.5
S=c1[nH]nc(Cc2cccc3ccccc23)o1	0.5	1.5	-6.2	3.9	-11.2	17.5
C/C(=N\NC(=O)CCc1c[nH]c2ccccc12)c1ccc([N+](=O)[O-])cc1	-43.1	7.6	-3.4	-9.4	0.1	59.5*
CN(Cc1ccc(C(F)(F)F)cc1)C(=O)C1CCC(=O)N(C2CC2)C1 (centres undefined)	x	x	-2.7	x	x	x
O=C(NNC(=S)NC(=O)c1ccco1)c1ccc(F)cc1	19.9	7.6	-9.5	42.4	27.1	0.1
Nc1ncc(Br)cc1S(=O)(=O)NCCC(=O)Nc1cccc(Cl)c1	-38.4	9.2	9.0	5.5	-1.5	13.1
O=C(CCCOc1ccc(Cl)cc1Cl)NCCCn1ccnc1	-37.5	2.8	3.0	2.7	-8.7	6.4
CCN(CC)C(=O)C1CCN(S(=O)(=O)c2ccc(OC)c(Cl)c2)CC1	-47.9	13.3	x	x	x	x
CO[C@@H]1/C=C\O[C@]2(C)Oc3c(C)c(O)c4c(O)c(cc(O)c4c3C2=O)NC(=O)C(C)=C/C=C\[C@H](C)[C@@H](O)[C@H](C)[C@H](O)[C@H](C)[C@H](OC(C)=O)[C@@H]1C	37.8	44.6*	x	x	x	x
O=C(Nc1ccnn1C1CCN(C(=O)c2ccc(Cl)c(F)c2)CC1)C1CCOC1 (centres undefined)	x	x	-5.9	x	x	x
Cc1nc2cc(Cl)c(NC(=O)C3CCCCC3)cc2c(=O)n1Cc1ccccc1	106.1*	5.4	x	x	x	x
CC(C)C1/C(=N/O)CC(c2ccccc2)NC1c1ccccc1 (centres undefined)	25.9	7.0	20.9*	-10.9	-9.3	2.8
CCN(Cc1ccccc1)C(=O)COc1cc(=O)n(CC)c2ccccc12	-4.4	8.1	-2.1	-10.6	-11.8	57.8*
CC1CCCCN1C(=O)Cn1c(=O)n(-c2ccc(F)cc2)c(=O)c2sccc21 (centres undefined)	45.5	8.5	-12.7	-14.4	3.5	11.5
O=C(NC1CC1)C1CCN(S(=O)(=O)c2ccc(Cl)cc2)CC1	x	x	-2.8	4.5	9.3	11.0
CCC(CC)NC(=O)CON=C1c2ccccc2-c2ccccc21	6.0	11.6	-11.4	-13.0	-21.1	51.4*
C#CCOC(=O)CCCNc1ccc([N+](=O)[O-])cc1[N+](=O)[O-]	3.2	9.4	0.5	-20.8	6.9	46.0*
CCn1c(=O)c(C(=O)Nc2ccccc2)c(O)c2ccccc21	x	x	-8.4	-6.3	5.5	10.1
O=c1c(-c2nnc(SCc3ccc(Cl)cc3)o2)cccn1Cc1ccccc1	36.7	2.4	-13.9	-7.0	2.0	39.8*
CC(C)c1cc(C(=O)N2CCCC(N3CCN(c4ccc(F)cc4)CC3)C2)n(C)n1 (centres undefined)	x	x	-11.8	x	x	x
Nc1ccn([C@H]2O[C@H](CO)[C@@H]3[O][Sn]([c]4ccccc4)([c]4ccccc4)[O][C@@H]32)c(=O)n1	21.7	41.6*	x	x	x	x
COC(=O)c1c(NC(=O)CN2C(=O)NC3(CCCCC3C)C2=O)sc2c1CCC2 (centres undefined)	x	x	x	-33.2	-24.9	14.0

Source: PubChem
